Reference: ChEMBL document CHEMBL2203154, “Synthesis, characterization and biological studies of diosgenyl analogues” (Bioorg Med Chem Lett, 2012)

How the values were obtained:
Mus musculus [1] = test: Antiinflammatory activity in Kunming mouse assessed as inhibition of xylene-induced ear edema at 100 mg/kg, po administered for 3 days followed by xylene-challenge at 2 hrs post-last dose measured after 1 hr relative to vehicle-treated control; format: functional
In short: (§1)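 Oral gavage in mice, test compounds suspended in 0.5% CMC at 100 mg/kg; aspirin group at 50 mg/kg. Ear edema induced with xylene; inhibition calculated versus the CMC vehicle group. Ten animals per group; data as mean ± SD, with significance versus CMC at p<0.05 or p<0.01.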

HepG2 = test: Cytotoxicity against human HepG2 cells after 48 hrs by MTT assay; format: functional, cell-based; conditions: HepG2, 48 h
In short: (§2)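 MTT assay on tumor cells exposed to compound for 48 h. IC50 is the concentration (μM) that inhibits growth by 50% relative to untreated cells. Values are means of at least 3 independent assays per compound.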

[2] = Cytotoxicity against mouse C26 cells after 48 hrs by MTT assay; format: functional, cell-based; conditions: C26, 48 h; in short: as §2
MDA-MB-231 = test: Cytotoxicity against human MDA-MB-231 cells after 48 hrs by MTT assay; format: functional, cell-based; conditions: MDA-MB-231, 48 h; in short: as §2
Mus musculus [3] = test: Antiinflammatory activity in Kunming mouse assessed as inhibition of xylene-induced ear edema at 50 mg/kg, po administered for 3 days followed by xylene-challenge at 2 hrs post-last dose measured after 1 hr relative to vehicle-treated control; format: functional; in short: as §1

Compound	inhibition in vivo at 100 mg/kg (Mus musculus [1]) [%]	IC50 (HepG2) [µM]	IC50 [2] [µM]	IC50 (MDA-MB-231) [µM]	inhibition in vivo at 50 mg/kg (Mus musculus [3]) [%]
CC(=O)Oc1ccccc1C(=O)O[C@H]1CC[C@@]2(C)C(=CC[C@H]3[C@@H]4C[C@@H]5O[C@]6(CC[C@@H](C)CO6)[C@@H](C)[C@@H]5[C@@]4(C)CC[C@@H]32)C1	46.5	> 50	> 50	> 50	
C[C@@H]1CC[C@@]2(OC1)O[C@H]1C[C@H]3[C@@H]4CC=C5C[C@@H](OC(=O)CC[C@@H](N)C(=O)O[C@H]6CC[C@@]7(C)C(=CC[C@H]8[C@@H]9C[C@@H]%10O[C@]%11(CC[C@@H](C)CO%11)[C@@H](C)[C@@H]%10[C@@]9(C)CC[C@@H]87)C6)CC[C@]5(C)[C@H]4CC[C@]3(C)[C@H]1[C@@H]2C	19.1	> 50	> 50	> 50	
CC(=O)Oc1ccccc1C(=O)NCC(=O)O[C@H]1CC[C@@]2(C)C(=CC[C@H]3[C@@H]4C[C@@H]5O[C@]6(CC[C@@H](C)CO6)[C@@H](C)[C@@H]5[C@@]4(C)CC[C@@H]32)C1	39.1	> 50	> 50	> 50	
C[C@@H]1CC[C@@]2(OC1)O[C@H]1C[C@H]3[C@@H]4CC=C5C[C@@H](OC(=O)CN)CC[C@]5(C)[C@H]4CC[C@]3(C)[C@H]1[C@@H]2C [GLYCINE DIOSGENYL ESTER]	30.6	> 50	> 50	48.2	
C[C@@H]1CC[C@@]2(OC1)O[C@H]1C[C@H]3[C@@H]4CC=C5C[C@@H](OC(=O)CC[C@@H](NC(=O)c6ccccc6O)C(=O)O[C@H]6CC[C@@]7(C)C(=CC[C@H]8[C@@H]9C[C@@H]%10O[C@]%11(CC[C@@H](C)CO%11)[C@@H](C)[C@@H]%10[C@@]9(C)CC[C@@H]87)C6)CC[C@]5(C)[C@H]4CC[C@]3(C)[C@H]1[C@@H]2C	30.1	> 50	> 50	> 50	
C[C@@H]1CC[C@@]2(OC1)O[C@H]1C[C@H]3[C@@H]4CC=C5C[C@@H](OC(=O)[C@H](C)NC(=O)c6ccccc6O)CC[C@]5(C)[C@H]4CC[C@]3(C)[C@H]1[C@@H]2C	35.8	> 50	> 50	> 50	
C[C@@H]1CC[C@@]2(OC1)O[C@H]1C[C@H]3[C@@H]4CC=C5C[C@@H](O)CC[C@]5(C)[C@H]4CC[C@]3(C)[C@H]1[C@@H]2C [DISOGENIN]	32.2	> 50	> 50	> 50	
C[C@@H]1CC[C@@]2(OC1)O[C@H]1C[C@H]3[C@@H]4CC=C5C[C@@H](OC(=O)[C@H](C)N)CC[C@]5(C)[C@H]4CC[C@]3(C)[C@H]1[C@@H]2C	28.6	> 50	> 50	> 50	
C[C@@H]1CC[C@@]2(OC1)O[C@H]1C[C@H]3[C@@H]4CC=C5C[C@@H](OC(=O)CCCCCN)CC[C@]5(C)[C@H]4CC[C@]3(C)[C@H]1[C@@H]2C	38.6	14.6	4.7	7.6	
C[C@@H]1CC[C@@]2(OC1)O[C@H]1C[C@H]3[C@@H]4CC=C5C[C@@H](O[C@@H]6O[C@H](CO)[C@@H](O[C@@H]7O[C@H](CO)[C@@H](O)[C@H](O)[C@H]7O)[C@H](O)[C@H]6O[C@@H]6O[C@@H](C)[C@H](O)[C@@H](O)[C@H]6O)CC[C@]5(C)[C@H]4CC[C@]3(C)[C@H]1[C@@H]2C [DELTONIN]		7.66	1.22	1.58	
C[C@@H]1CC[C@@]2(OC1)O[C@H]1C[C@H]3[C@@H]4CC=C5C[C@@H](OC(=O)CCCCCNC(=O)c6ccccc6O)CC[C@]5(C)[C@H]4CC[C@]3(C)[C@H]1[C@@H]2C	42.6	> 50	> 50	> 50	
CC(=O)Oc1ccccc1C(=O)O [ASPIRIN]					31.9
